Results published in BindingDB's records for doi:10.1021/jm4005048 (Northwestern University, 2013).

Target: Voltage-dependent L-type calcium channel subunit alpha-1C (Oryctolagus cuniculus, UniProt P15381)
Assay: Antagonist activity at rabbit CaV1.2alpha1C transfected in HEK293 cells by FLIPR assay
Summary of the method: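 HEK293 cells stably transfected with rabbit CaV1.2α1C cDNA, plated at 4 × 10⁴ cells/well and cultured 4 days in DMEM with 10% FBS. Calcium influx is read on a FLIPR Tetra with a Fluo-8 no-wash calcium dye.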

Chain of Voltage-dependent L-type calcium channel subunit alpha-1C (P15381 whole entry): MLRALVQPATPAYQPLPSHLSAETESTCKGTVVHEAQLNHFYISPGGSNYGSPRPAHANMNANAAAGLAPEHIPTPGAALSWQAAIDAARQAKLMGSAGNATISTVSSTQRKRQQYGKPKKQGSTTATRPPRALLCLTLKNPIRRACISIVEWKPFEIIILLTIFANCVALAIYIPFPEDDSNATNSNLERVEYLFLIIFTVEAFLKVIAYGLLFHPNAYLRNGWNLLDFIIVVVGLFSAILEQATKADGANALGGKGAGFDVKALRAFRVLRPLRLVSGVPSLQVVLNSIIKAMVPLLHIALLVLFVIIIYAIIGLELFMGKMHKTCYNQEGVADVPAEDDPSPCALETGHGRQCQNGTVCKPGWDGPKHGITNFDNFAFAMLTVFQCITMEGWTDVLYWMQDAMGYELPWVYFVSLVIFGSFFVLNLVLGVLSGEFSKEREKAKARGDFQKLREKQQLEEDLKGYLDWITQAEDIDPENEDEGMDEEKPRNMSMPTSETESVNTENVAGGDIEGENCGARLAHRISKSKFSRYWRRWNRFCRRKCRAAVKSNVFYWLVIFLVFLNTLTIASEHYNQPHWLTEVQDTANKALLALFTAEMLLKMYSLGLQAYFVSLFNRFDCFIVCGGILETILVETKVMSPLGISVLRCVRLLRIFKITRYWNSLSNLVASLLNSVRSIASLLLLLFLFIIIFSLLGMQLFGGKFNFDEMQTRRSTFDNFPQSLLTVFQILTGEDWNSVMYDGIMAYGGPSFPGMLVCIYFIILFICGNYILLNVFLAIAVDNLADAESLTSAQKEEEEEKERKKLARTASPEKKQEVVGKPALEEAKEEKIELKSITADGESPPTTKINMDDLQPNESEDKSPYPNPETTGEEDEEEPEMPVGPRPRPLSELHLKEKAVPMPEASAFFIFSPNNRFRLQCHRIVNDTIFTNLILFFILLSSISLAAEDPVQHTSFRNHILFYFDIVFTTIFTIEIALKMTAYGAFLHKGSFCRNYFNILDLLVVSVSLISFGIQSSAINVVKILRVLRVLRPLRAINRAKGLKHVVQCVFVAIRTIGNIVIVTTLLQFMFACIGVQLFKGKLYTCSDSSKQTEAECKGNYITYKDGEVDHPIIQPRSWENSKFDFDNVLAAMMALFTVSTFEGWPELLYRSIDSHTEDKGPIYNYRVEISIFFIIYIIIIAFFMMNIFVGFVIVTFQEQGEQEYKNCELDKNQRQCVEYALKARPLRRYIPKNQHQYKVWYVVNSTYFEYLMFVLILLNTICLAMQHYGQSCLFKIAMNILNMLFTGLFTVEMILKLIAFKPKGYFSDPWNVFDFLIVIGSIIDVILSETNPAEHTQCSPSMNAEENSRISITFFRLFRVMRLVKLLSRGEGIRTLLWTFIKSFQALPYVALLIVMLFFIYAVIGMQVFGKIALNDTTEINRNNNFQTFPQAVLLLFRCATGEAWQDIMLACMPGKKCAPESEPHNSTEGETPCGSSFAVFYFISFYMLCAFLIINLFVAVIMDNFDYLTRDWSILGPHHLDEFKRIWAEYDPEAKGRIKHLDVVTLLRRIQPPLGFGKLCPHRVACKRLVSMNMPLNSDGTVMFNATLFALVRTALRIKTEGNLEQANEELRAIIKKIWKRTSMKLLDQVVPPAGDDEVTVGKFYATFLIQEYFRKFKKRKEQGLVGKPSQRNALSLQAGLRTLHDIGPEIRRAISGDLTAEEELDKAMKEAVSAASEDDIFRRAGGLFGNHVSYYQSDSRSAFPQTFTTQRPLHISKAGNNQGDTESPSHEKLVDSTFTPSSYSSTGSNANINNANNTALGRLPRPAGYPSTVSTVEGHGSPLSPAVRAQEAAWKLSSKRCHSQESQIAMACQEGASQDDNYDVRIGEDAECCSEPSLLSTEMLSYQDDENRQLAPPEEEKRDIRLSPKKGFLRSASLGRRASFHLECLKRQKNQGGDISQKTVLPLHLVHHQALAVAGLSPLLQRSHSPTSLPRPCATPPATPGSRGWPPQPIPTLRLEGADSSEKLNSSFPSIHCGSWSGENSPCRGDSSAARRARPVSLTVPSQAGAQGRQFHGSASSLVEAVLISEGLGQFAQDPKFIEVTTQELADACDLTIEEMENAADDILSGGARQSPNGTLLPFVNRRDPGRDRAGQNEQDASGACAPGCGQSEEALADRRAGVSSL

SMILES: O=C(O)[C@H]1CC[C@@H](n2c(=O)cc(O)n(CCc3cccc(Cl)c3)c2=O)C1
- IC50: > 100 µM

SMILES: O=c1cc(O)n(CCC(c2ccccc2)c2ccccc2)c(=O)n1C1CCCC1
- IC50: 4.7 µM

SMILES: O=c1cc(O)n(CCc2cccc(Cl)c2)c(=O)n1[C@H]1C[C@H]2CC[C@@H]1C2
- IC50: > 100 µM

SMILES: C[C@H](C1CCCCC1)n1c(=O)cc(O)n(CCc2cccc(Cl)c2)c1=O
- IC50: > 100 µM

SMILES: CC(Cn1c(O)cc(=O)n(C2CC3CCC2C3)c1=O)c1cccc(Cl)c1 (stereo not given)
- IC50: 5.1 µM

SMILES: O=c1cc(O)n(CCc2cccc(Cl)c2)c(=O)n1[C@@H]1C[C@@H]2CC[C@H]1C2
- IC50: > 100 µM

SMILES: C[C@H]1[C@H](n2c(=O)cc(O)n(CCc3cccc(Cl)c3)c2=O)C[C@@H]2C[C@H]1C2(C)C
- IC50: > 100 µM

SMILES: C[C@@H](C1CCCCC1)n1c(=O)cc(O)n(CCc2ccc(Cl)cc2)c1=O
- IC50: > 100 µM

SMILES: O=c1cc(O)n(CCc2cccc(C(F)(F)F)c2)c(=O)n1[C@H]1C[C@H]2CC[C@@H]1C2
- IC50: > 100 µM

SMILES: C[C@@H](C1CCCCC1)n1c(=O)cc(O)n(CCc2cccc(Cl)c2)c1=O
- IC50: > 100 µM

SMILES: C[C@H](C1CCCCC1)n1c(=O)cc(O)n(CCc2ccc(Cl)cc2)c1=O
- IC50: > 100 µM

SMILES: O=c1cc(O)n(CCc2ccc(Cl)cc2)c(=O)n1C[C@H]1CCCO1
- IC50: > 100 µM

SMILES: COC(=O)[C@H](Cc1ccccc1)n1c(O)cc(=O)n(C2CCCC2)c1=O
- IC50: > 100 µM

SMILES: O=c1cc(O)n(-c2cccc(C(F)(F)F)c2)c(=O)n1C1CCCC1
- IC50: > 100 µM

SMILES: CCOC(=O)[C@@H]1CCC[C@@H]1n1c(=O)cc(O)n(CCc2cccc(Cl)c2)c1=O
- IC50: 12.6 µM

SMILES: CC(C)(Cn1c(O)cc(=O)n(C2CCCC2)c1=O)c1cccc(Cl)c1
- IC50: 12.6 µM

SMILES: C[C@H](c1cccc2ccccc12)n1c(O)cc(=O)n(CCc2cccc(Cl)c2)c1=O
- IC50: 10 µM

SMILES: O=c1cc(O)n(CCc2cccc(Cl)c2)c(=O)n1C1CCCC1
- IC50: > 100 µM

SMILES: C[C@@H]1[C@@H](n2c(=O)cc(O)n(CCc3cccc(Cl)c3)c2=O)C[C@H]2C[C@@H]1C2(C)C
- IC50: > 100 µM

SMILES: C[C@H]1CCC[C@H]1n1c(=O)cc(O)n(CCc2ccc(Cl)cc2)c1=O
- IC50: 10 µM

SMILES: O=c1cc(O)n(CCc2ccc(Cl)cc2)c(=O)n1[C@H]1C[C@H]2CC[C@@H]1C2
- IC50: 100 µM

SMILES: CC1(C)CCC[C@H]1n1c(=O)cc(O)n(CCc2cccc(Cl)c2)c1=O
- IC50: 4.7 µM

SMILES: CC1(C)[C@@H]2CC[C@H](Cn3c(=O)cc(O)n(CCc4ccc(Cl)cc4)c3=O)[C@H]1C2
- IC50: > 100 µM

SMILES: O=c1cc(O)n(CC2(c3ccc(Cl)cc3)CC2)c(=O)n1C1CCCC1
- IC50: > 100 µM

SMILES: O=c1cc(O)n(CCc2cccc(C(F)(F)F)c2)c(=O)n1[C@@H]1C[C@@H]2CC[C@H]1C2
- IC50: 100 µM

SMILES: C[C@H]1[C@H](n2c(=O)cc(O)n(CCc3ccc(Cl)cc3)c2=O)C[C@@H]2C[C@H]1C2(C)C
- IC50: > 100 µM

SMILES: CC1(C)[C@@H]2CC[C@@]1(C)[C@@H](n1c(=O)cc(O)n(CCc3ccc(Cl)cc3)c1=O)C2
- IC50: > 100 µM

SMILES: C[C@@H]1CCC[C@@H]1n1c(=O)cc(O)n(CCc2ccc(Cl)cc2)c1=O
- IC50: 5.1 µM

SMILES: CC1(C)[C@@H]2CC[C@@]1(C)[C@@H](n1c(=O)cc(O)n(CCc3cccc(Cl)c3)c1=O)C2
- IC50: > 100 µM

SMILES: O=c1cc(O)n(CCc2cccc(Cl)c2)c(=O)n1[C@H]1CCC[C@@H]1O
- IC50: > 100 µM
